Assay results reported in ChEMBL document CHEMBL1250448, “Inhibitor hijacking of Akt activation” (Nat Chem Biol, 2009).
Each block holds one molecule with its values, some of them ahead of it. The source made the active and inactive calls. No cut-off for these calls is given here.

Legend:
[1] = target: T1, RAC-alpha serine/threonine-protein kinase (Homo sapiens, UniProt P31749); assay: Induction of flag-tagged wild type AKT1 Thr308 hyperphosphorylation expressed in HEK293 cells coexpressing HA-tagged AKT1 M227G after 30 mins by immunoblotting
T1 sequence (P31749 whole entry): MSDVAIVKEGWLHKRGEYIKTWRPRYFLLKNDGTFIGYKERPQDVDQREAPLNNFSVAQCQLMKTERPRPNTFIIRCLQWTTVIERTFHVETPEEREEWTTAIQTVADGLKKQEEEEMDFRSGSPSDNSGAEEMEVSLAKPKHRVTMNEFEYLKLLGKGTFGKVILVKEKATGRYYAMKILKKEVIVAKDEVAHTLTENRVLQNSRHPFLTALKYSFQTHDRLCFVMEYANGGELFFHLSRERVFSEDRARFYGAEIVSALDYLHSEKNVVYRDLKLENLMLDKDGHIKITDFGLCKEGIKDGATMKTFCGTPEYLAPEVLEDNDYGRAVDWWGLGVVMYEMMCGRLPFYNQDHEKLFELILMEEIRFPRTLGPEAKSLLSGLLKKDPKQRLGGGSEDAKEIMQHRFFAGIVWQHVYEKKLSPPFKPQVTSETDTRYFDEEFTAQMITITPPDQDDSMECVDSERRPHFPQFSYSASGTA

[2] = tested on: RAC-alpha serine/threonine-protein kinase (Homo sapiens), P31749 [M227G]; assay: Induction of myristoylated AKT1 M227G mutant Thr308 hyperphosphorylation expressed in HEK293 cells at 2.5 uM after 30 mins by immunoblotting; conditions: HEK-293
Chain of RAC-alpha serine/threonine-protein kinase (Homo sapiens), P31749 [M227G] (P31749 whole entry M227G): as the sequence (P31749 whole entry) above, with M227G counted along it

[3] = tested on: RAC-alpha serine/threonine-protein kinase (Homo sapiens), P31749 [M227G]; assay: Induction of myristoylated AKT1 M227G mutant Ser473 hyperphosphorylation expressed in HEK293T cells at 2.5 uM after 30 mins pretreated with mTOR kinase inhibitor PP242 for 10 mins before compound addition by immunoblotting; format: cell-based; conditions: HEK-293T
[4] = tested on: RAC-alpha serine/threonine-protein kinase (Homo sapiens), P31749 [M227G]; assay: Induction of myristoylated AKT1 M227G mutant Ser473 hyperphosphorylation expressed in HEK293 cells after 30 mins by immunoblotting; conditions: HEK-293
MCF7 = assay: Induction of myristoylated AKT2 M225G mutant Ser473 hyperphosphorylation expressed in MCF7 cells at 2.5 uM after 30 mins by immunoblotting; format: cell-based
HEK-293T [5] = assay: Induction of myristoylated AKT2 M225G and kinase dead D289A mutant Thr308 hyperphosphorylation expressed in HEK293T cells at 2.5 uM after 30 mins by immunoblotting; format: cell-based
MiaPaCa2 [6] = assay: Induction of myristoylated AKT2 M225G and kinase dead D289A mutant Thr308 hyperphosphorylation expressed in MiaPaCa2 cells at 2.5 uM after 30 mins by immunoblotting; format: cell-based
[7] = tested on: RAC-alpha serine/threonine-protein kinase (Homo sapiens), P31749 [M227G]; assay: Induction of myristoylated AKT1 M227G mutant Ser473 hyperphosphorylation expressed in HEK293T cells at 2.5 uM after 30 mins pretreated with pan-PI3K inhibitor PIK90 for 10 mins before compound addition by immunoblotting; format: cell-based; conditions: HEK-293T
HEK-293T [8] = assay: Induction of myristoylated AKT3 M229G mutant Thr308 hyperphosphorylation expressed in HEK293T cells at 2.5 uM after 30 mins pretreated with mTOR kinase inhibitor PP242 for 10 mins before compound addition by immunoblotting; format: cell-based
[9] = tested on: RAC-alpha serine/threonine-protein kinase (Homo sapiens), P31749 [M227G]; assay: Induction of myristoylated AKT1 M227G Ser473 hyperphosphorylation expressed in MiaPaCa2 cells at 2.5 uM after 30 mins by immunoblotting; format: cell-based
[10] = tested on: RAC-alpha serine/threonine-protein kinase (Homo sapiens), P31749 [M227G,D292A]; assay: Induction of myristoylated AKT1 M227G and kinase dead D292A mutant Ser473 hyperphosphorylation expressed in PC3 cells at 2.5 uM after 30 mins by immunoblotting; format: cell-based; conditions: PC-3
[11] = tested on: RAC-alpha serine/threonine-protein kinase (Homo sapiens), P31749 [M227G]; assay: Increase in catalytic activity of compound exposed AKT1 M227G mutant expressed in HEK293 cells measured post compound dissociation by in vitro immunoprecipitation kinase assay relative to untreated AKT1 M227G mutant; conditions: HEK-293
MiaPaCa2 [12] = assay: Induction of myristoylated AKT2 M225G mutant Thr308 hyperphosphorylation expressed in MiaPaCa2 cells at 2.5 uM after 30 mins by immunoblotting; format: cell-based
HEK-293T [13] = assay: Induction myristoylated AKT2 M225G mutant Ser473 hyperphosphorylation expressed in HEK293T cells at 2.5 uM after 30 mins pretreated with mTOR kinase inhibitor PP242 for 10 mins before compound addition by immunoblotting; format: cell-based
[14] = tested on: RAC-alpha serine/threonine-protein kinase (Homo sapiens), P31749 [M227G]; assay: Induction of myristoylated AKT1 M227G mutant Thr308 hyperphosphorylation expressed in HEK293 cells after 30 mins by immunoblotting; conditions: HEK-293
[15] = target: T1, RAC-alpha serine/threonine-protein kinase; assay: Inhibition of wild type AKT1 expressed in HEK293 cells assessed as reduction of IGF1-induced GSK3-beta Ser9 phosphorylation treated 20 mins before IGF1 stimulation by immunoblotting; format: cell-based
Outline: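 Untransfected HEK293 cells carrying endogenous Akt were serum-starved overnight. They were treated with compound for 20 min, then stimulated with 50 ng/ml IGF-1 for 10 min. DMSO stocks were diluted 1:1000. Lysates in Tris pH 7.5/Triton buffer with phosphatase inhibitors were immunoblotted for GSK3β Ser9 and Akt Thr308/Ser473 phosphorylation, read by ECL.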

[16] = tested on: RAC-alpha serine/threonine-protein kinase (Homo sapiens), P31749 [M227G]; assay: Induction of myristoylated AKT1 M227G Thr308 hyperphosphorylation expressed in PC3 cells at 2.5 uM after 30 mins by immunoblotting; format: cell-based; conditions: PC-3
HEK-293T [17] = assay: Induction of myristoylated AKT3 M229G mutant Thr308 hyperphosphorylation expressed in HEK293T cells at 2.5 uM after 30 mins by immunoblotting; format: cell-based
[18] = target: Misshapen-like kinase 1 (Homo sapiens) (UniProt Q8N4C8); assay: Inhibition of MINK1 at 1 uM in presence of 10 uM ATP by Select Screen kinase assay relative to untreated control
Chain of Misshapen-like kinase 1 (Homo sapiens) (Q8N4C8 whole entry, looked up): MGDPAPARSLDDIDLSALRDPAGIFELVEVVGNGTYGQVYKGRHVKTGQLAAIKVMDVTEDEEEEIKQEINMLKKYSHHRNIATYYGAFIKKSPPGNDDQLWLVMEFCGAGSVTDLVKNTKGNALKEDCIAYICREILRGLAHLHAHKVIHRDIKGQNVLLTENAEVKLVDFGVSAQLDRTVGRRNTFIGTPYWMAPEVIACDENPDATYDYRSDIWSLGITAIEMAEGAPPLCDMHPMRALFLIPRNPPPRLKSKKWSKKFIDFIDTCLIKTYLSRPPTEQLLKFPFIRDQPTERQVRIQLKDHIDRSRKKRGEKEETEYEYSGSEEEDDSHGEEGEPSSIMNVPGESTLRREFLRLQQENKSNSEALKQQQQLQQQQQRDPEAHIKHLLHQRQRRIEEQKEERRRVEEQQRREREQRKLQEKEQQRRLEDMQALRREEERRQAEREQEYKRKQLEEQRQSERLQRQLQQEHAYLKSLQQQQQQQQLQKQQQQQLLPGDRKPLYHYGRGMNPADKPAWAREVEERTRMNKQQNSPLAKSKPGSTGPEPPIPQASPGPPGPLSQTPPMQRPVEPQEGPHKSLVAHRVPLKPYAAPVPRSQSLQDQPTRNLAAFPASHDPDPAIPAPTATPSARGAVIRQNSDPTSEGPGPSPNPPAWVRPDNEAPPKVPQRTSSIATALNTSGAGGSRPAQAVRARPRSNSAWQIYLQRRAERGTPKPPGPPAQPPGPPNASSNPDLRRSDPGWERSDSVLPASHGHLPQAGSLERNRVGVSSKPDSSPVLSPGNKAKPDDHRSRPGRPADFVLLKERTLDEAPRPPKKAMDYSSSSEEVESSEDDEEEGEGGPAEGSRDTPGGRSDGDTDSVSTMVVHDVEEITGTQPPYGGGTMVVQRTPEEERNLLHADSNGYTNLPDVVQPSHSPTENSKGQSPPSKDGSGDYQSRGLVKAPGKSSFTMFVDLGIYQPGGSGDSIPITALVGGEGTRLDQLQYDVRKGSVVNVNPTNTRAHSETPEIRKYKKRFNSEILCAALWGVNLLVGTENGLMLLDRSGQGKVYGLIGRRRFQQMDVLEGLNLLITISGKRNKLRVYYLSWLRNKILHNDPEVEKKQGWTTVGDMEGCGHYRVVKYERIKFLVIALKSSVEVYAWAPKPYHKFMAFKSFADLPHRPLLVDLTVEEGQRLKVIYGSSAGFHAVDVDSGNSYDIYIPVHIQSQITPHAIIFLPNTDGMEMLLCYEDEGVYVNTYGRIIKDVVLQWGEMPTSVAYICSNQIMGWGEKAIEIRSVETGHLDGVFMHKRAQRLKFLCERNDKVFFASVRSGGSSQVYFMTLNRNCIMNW

[19] = target: Rho-associated protein kinase 1 (Homo sapiens) (UniProt Q13464); assay: Inhibition of ROCK1 at 1 uM in presence of 10 uM ATP by Select Screen kinase assay relative to untreated control
[20] = target: Serine/threonine-protein kinase pim-1 (Homo sapiens) (UniProt P11309); assay: Inhibition of PIM1 at 1 uM in presence of 10 uM ATP by Select Screen kinase assay relative to untreated control
Chain of Serine/threonine-protein kinase pim-1 (Homo sapiens) (P11309 whole entry, looked up): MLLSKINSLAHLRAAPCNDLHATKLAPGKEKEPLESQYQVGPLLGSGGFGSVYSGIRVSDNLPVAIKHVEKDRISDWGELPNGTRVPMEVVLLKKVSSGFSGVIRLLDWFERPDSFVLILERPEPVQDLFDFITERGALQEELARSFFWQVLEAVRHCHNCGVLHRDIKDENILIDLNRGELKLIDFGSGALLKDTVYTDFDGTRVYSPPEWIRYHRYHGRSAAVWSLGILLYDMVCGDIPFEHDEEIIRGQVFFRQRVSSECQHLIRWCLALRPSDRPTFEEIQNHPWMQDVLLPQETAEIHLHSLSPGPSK
Outline: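 Profiling panel of 220 purified kinases (SelectScreen), each compound tested at 1 μM. Read-out is percent inhibition of kinase activity.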

[21] = target: Calcium/calmodulin-dependent protein kinase type II subunit delta (Homo sapiens) (UniProt Q13557); assay: Inhibition of CAMK2D at 1 uM in presence of 10 uM ATP by Select Screen kinase assay relative to untreated control
Chain of Calcium/calmodulin-dependent protein kinase type II subunit delta (Homo sapiens) (Q13557 whole entry): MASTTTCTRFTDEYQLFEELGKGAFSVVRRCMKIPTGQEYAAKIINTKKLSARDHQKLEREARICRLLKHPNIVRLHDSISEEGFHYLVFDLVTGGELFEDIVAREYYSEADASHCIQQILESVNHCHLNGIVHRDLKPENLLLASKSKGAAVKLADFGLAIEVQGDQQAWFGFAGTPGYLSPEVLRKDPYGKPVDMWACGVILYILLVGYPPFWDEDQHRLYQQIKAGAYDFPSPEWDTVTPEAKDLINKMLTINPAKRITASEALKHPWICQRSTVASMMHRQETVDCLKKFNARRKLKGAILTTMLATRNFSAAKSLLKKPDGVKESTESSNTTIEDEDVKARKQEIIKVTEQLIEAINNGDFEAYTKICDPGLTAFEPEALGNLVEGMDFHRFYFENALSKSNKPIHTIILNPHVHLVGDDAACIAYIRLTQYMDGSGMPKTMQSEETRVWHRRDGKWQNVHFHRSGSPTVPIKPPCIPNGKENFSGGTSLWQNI
Outline: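 Single-point screen at 1 μM against a panel of 220 purified kinases, run by Invitrogen staff as a SelectScreen profiling service. Read-out is percent inhibition of kinase activity.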

[22] = target: 3-phosphoinositide-dependent protein kinase 1 (Homo sapiens) (UniProt O15530); assay: Inhibition of PDK1 at 1 uM in presence of 10 uM ATP by Select Screen kinase assay relative to untreated control
Chain of 3-phosphoinositide-dependent protein kinase 1 (Homo sapiens) (O15530 whole entry): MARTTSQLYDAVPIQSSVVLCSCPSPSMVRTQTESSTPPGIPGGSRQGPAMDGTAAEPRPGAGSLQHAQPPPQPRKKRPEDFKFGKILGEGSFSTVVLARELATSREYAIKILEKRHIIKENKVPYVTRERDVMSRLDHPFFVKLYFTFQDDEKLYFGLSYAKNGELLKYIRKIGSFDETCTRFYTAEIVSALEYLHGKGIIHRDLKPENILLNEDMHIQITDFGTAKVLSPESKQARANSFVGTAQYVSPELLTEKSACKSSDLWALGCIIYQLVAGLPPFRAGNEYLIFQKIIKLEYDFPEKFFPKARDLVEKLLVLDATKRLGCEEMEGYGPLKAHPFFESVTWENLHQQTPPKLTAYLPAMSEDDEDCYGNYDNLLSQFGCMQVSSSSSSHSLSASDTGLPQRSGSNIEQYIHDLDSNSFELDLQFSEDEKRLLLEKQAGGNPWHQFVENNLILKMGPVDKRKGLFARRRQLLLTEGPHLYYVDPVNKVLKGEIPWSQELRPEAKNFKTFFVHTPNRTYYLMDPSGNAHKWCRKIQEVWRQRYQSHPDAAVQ
Outline: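 Commercial SelectScreen profiling panel of 220 purified kinases. Each kinase was tested at a single inhibitor concentration of 1 μM, and activity was expressed as percent inhibition.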

[23] = tested on: Tyrosine-protein kinase JAK2 (Homo sapiens), O60674 [V617F]; assay: Inhibition of JAK2 JH1 JH2 domain V617F mutant at 1 uM in presence of 10 uM ATP by Select Screen kinase assay relative to untreated control
Chain of Tyrosine-protein kinase JAK2 (Homo sapiens), O60674 [V617F] (O60674 whole entry V617F, the tested form may be a part): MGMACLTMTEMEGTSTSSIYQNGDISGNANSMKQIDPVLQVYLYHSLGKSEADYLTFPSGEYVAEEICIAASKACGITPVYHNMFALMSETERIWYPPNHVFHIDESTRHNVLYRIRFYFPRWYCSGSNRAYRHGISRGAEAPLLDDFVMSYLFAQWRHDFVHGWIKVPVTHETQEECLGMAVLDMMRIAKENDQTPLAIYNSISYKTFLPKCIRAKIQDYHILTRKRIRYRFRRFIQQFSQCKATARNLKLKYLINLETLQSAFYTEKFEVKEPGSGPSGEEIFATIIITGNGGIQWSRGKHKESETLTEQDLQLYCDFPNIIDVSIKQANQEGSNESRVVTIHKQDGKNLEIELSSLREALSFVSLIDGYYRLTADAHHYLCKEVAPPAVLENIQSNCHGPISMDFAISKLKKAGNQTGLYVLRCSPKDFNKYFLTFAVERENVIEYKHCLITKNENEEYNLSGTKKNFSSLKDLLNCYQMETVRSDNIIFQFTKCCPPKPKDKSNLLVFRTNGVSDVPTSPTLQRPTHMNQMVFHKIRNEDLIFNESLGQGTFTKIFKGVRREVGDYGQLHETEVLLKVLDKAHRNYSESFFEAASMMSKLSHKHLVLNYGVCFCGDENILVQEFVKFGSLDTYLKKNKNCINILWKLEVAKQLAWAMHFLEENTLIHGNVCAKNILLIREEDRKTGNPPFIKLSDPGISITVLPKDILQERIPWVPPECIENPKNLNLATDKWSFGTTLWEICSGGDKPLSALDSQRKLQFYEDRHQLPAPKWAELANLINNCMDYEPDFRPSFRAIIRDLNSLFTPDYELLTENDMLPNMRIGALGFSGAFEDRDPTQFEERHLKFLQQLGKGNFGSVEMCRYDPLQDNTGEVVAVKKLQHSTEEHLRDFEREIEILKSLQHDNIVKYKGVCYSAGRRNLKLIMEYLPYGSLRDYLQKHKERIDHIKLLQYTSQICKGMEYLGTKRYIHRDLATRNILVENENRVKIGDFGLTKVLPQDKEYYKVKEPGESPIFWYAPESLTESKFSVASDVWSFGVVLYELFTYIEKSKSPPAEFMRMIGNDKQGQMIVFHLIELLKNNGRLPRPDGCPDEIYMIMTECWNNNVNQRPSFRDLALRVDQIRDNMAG

[24] = target: Ribosomal protein S6 kinase beta-1 (Homo sapiens, UniProt P23443); assay: Inhibition of S6K1
[25] = target: RAC-alpha serine/threonine-protein kinase (Rattus norvegicus) (UniProt P47196); assay: Induction AKT1 Ser473 hyperphosphorylation in insulin-induced rat L6 cells after 20 mins before insulin stimulation by immunoblotting; format: cell-based

Activity [1]: inactive
Activity [2]: Active
Activity [3]: inactive
Activity [4]: Dose-dependent effect
Activity [7]: inactive
Activity [9]: Active
Activity [10]: Active
fold change (FC) [11]: 10
Activity [14]: Dose-dependent effect
inhibition [15]: inactive
Activity [16]: Active
SMILES: CCCc1cc(-c2cncc(OC[C@@H](N)Cc3c[nH]c4ccccc34)c2)cc2c(C)n[nH]c12
Activity (MCF7): Active
Activity (HEK-293T [5]): Active
Activity (MiaPaCa2 [6]): Active
Activity (HEK-293T [8]): Active
Activity (MiaPaCa2 [12]): Active
Activity (HEK-293T [13]): inactive
Activity (HEK-293T [17]): Active

SMILES: Cc1n[nH]c2ccc(-c3cncc(OC[C@@H](N)Cc4c[nH]c5ccccc45)c3)cc12
inhibition [15]: Active

inhibition [18]: 38%
inhibition [19]: 48%
inhibition [20]: 9%
inhibition [21]: 85%
inhibition [22]: 89%
inhibition [23]: 105%
SMILES: O=C(NCCCNc1nc(Nc2cccc(NC(=O)N3CCCC3)c2)ncc1I)c1cccs1

inhibition [18]: 71%
inhibition [19]: -2%
inhibition [20]: 20%
inhibition [21]: 11%
inhibition [22]: 12%
IC50 [24]: 9.1 nM
inhibition [23]: -3%
Activity [25]: inactive
SMILES: COc1ccccc1N1CCN(c2ncnc3[nH]nc(Br)c23)CC1
